Published values collected from several papers.
Protocols differ between the studies behind these lines.

Compound	assay	system	conditions	measurement	value
Cc1c(C(=O)O)ccc2c3n(nc12)[C@@H]1[C@H](C3)N(CC2CC2)[C@@]2(C(=O)Nc3cc(Cl)ccc32)[C@H]1c1cccc(Cl)c1F		FVB mouse, plasma	oral, 10 mg/kg, single dose	bioavailability	79%
Cc1c(C(=O)O)ccc2c3n(nc12)[C@@H]1[C@H](C3)N(CC2CC2)[C@@]2(C(=O)Nc3cc(Cl)ccc32)[C@H]1c1cccc(Cl)c1F		female mouse, plasma	oral, 5 mg/kg	bioavailability	119%
Cc1cc(-c2cn[nH]c2-c2cccc(OCc3cccc(C#N)c3)c2)cc(C)n1		mouse, plasma	oral, 200 mg/kg	bioavailability	47%
CCN1CCN(Cc2ccc(NC(=O)c3ccc(C)c(NC(=O)c4cncc(-c5cccs5)c4)c3)cc2C(F)(F)F)CC1		mouse, plasma	intraperitoneal, 15 mg/kg, single dose	AUC(0-inf)	1.75 µg·h/mL
CN1CCN(C(=O)[C@H](CCCN[C@@H]2C[C@H]2c2ccc(F)cc2)NC(=O)c2ccc(-n3ccnn3)cc2)CC1		CD-1 mouse, plasma	oral, 10 mg/kg	AUC(0-t)	2.27 µM·h
CN(C)C/C=C/C(=O)Nc1cc2c(Nc3ccc(F)c(Cl)c3)ncnc2cc1O[C@H]1CCOC1	chemical stability	PBS	250 µM, pH 7.4	half-life	> 4.17 days
CC1=NN(/C(=N/c2nnc(C)s2)Nc2ccc(C)c(C)c2)C(c2cc(F)c(F)c(F)c2)S1 (stereo not shown)		male CD-1 mouse, plasma	oral, 30 mg/kg	bioavailability	13.4%
CCOc1ccc(N(C)S(=O)(=O)c2cc(Cl)sc2C(=O)Nc2cc(Cl)cc(C(=O)O)c2)cc1OC		male C57BL/6 mouse, plasma	intraperitoneal, 10 mg/kg	AUC(0-inf)	6.1 µg·h/mL
Cc1cc2sc(N)nc2c2cccnc12		female BALB/c mouse, plasma	intraperitoneal, 30 mg/kg, single dose	AUC(0-t)	45500 ng·h/mL
Nc1ccc(/N=N/c2cccc(F)c2F)c(N)n1		male CD-1 mouse, plasma	intraperitoneal, 100 mg/kg	bioavailability	261%
Nc1ncn([C@H]2C[C@H](O)[C@@H](CO)O2)c(=O)n1		female C57BL/6 mouse, plasma	intravenous, 0.4 mg/kg	AUC(0-t)	182 ng·h/mL
CC(C)C[C@H](NC(=O)[C@@H]1COCCCCCC(=O)N2C[C@H](F)C[C@H]2C(=O)N1)C(=O)[C@@]1(C)CO1		male BALB/c mouse, plasma	oral, 150 mg/kg	bioavailability	~10%
CNC(=O)c1ccc(N2C(=S)N(c3ccc(C#N)c(C(F)(F)F)c3)C(=O)C2(C)C)cc1F		male C57BL/6 mouse, plasma	oral, 0.0215 mmol/kg	bioavailability	45%
